Hsp70 activator: Hsp70 transcriptional activation, primary screen; 0.04% of 200,000 active; AID 1203; HeLa Hsp70 promoter luciferase reporter, luminescence; scaled: vehicle 0, proteasome-inhibitor control 100%; activation, % at 10 µM;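 active = activation above the mean across all tested compounds plus 3 SD, cutoff set per campaign, cut at about 5.5% in these data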
PP5 inh: PP5 (human) phosphatase inhibition | P53041 | purified PP5c, OMFP substrate fluorescence | inhibition, % at 6.7 µM | 0.18% of 320,000 active;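 active = inhibition above the campaign's mean inhibition across all tested compounds plus 3 SD, cut at about 9.5% in these data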
PKD1 inh: PKD1 (human) kinase inhibition; inhibition, % (test concentration not listed); 0.056% of 200,000 active; PKD1 kinase fluorescence polarization assay; Q15139; in the data active = inhibition above about 50%
Target sequence (Q15139 whole entry, looked up): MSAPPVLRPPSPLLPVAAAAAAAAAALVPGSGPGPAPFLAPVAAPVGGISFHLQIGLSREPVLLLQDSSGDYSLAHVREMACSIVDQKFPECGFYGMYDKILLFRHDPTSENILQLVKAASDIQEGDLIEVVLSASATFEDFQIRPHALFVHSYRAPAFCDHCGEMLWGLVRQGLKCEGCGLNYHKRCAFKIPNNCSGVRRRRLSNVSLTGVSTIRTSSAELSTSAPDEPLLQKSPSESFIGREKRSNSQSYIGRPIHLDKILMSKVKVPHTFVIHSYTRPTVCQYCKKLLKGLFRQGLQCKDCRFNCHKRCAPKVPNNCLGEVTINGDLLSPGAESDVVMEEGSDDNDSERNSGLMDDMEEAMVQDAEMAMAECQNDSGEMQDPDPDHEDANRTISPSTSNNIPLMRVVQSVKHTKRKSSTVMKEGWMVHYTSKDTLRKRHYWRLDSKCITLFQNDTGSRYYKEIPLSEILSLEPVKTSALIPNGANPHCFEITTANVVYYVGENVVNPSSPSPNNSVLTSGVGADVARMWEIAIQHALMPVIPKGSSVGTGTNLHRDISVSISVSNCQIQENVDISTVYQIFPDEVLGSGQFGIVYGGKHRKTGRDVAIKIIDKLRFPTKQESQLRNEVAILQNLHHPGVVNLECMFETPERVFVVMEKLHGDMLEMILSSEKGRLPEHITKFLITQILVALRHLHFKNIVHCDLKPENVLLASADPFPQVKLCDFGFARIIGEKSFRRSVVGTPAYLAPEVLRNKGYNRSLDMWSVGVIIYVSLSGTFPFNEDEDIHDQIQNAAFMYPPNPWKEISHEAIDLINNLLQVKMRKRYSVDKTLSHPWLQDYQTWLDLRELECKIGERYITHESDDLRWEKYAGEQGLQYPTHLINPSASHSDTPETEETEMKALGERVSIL
PP1 counter: counter-screen for PP5 inhibitors: inhibitors of human PP1-alpha; AID 2235; purified PP1alpha, OMFP fluorescence; 0.9% of 320,000 active; P62136; inhibition, % at 6.7 µM;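 active = inhibition above the mean inhibition of all tested compounds plus 3 SD, computed separately for each screening campaign, cut at about 15% in these data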
p97 ATPase inh: blocks human p97 ATPase activity; P55072; recombinant p97 ATPase, Kinase-Glo ATP luminescence, 3 h; inhibition, % at 8 µM; 0.42% of 220,000 active; AID 1481; in the data active = inhibition above about 15%
RBBP9 inhibitor: human RBBP9 hydrolase inhibition | recombinant RBBP9, FP-Rh probe fluorescence polarization | AID 1515 | O75884 | 0.2% of 220,000 active | inhibition, % at 7.94 µM;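 active = inhibition above the campaign mean of all tested compounds plus 3 SD, cut at about 14% in these data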
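Test system – recombinant human RBBP9 · Input – RBBP9 2.5 µM in dispensing solution, pre-mixing · Medium – Tris buffer pH 8.0, NaCl, Pluronic · Schedule – preincubation 30 min plus labeling 45 min at 25 °C · Measured by – fluorescence polarization · Measure – % inhibition · Controls – DMSO and no-protein wells · Replicates – one well per compound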
RBBP9 confirm: human RBBP9 inhibition, confirmation. recombinant RBBP9, FP-Rh probe fluorescence polarization. shares compounds with RBBP9 inhibitor. AID 1537. 36% of 410 active. inhibition, % at 7.94 µM;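 active = inhibition above the hit cutoff derived for the primary screen, cut at about 15% in these data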
Hits are given with their value; . = inactive; / = not tested or not shown; + = active, no number. A selection: hits, their analogues and other compounds. The true share with any hit is near 1.5%.

SMILES	Hsp70 activator	PP5 inh	PKD1 inh	PP1 counter	p97 ATPase inh	RBBP9 inhibitor	RBBP9 confirm
CC(C)(C)c1ccc(NC(=O)CN2C(=O)NC(C)(C3CC3)C2=O)cc1 (stereo unspecified)	/	.	/	.	/	/	/
CCOC(=O)c1sc(N2C(=O)C(O)=C(C(=O)c3ccco3)C2c2ccccc2)nc1C (stereo unspecified)	.	/	.	/	.	.	/
CC1=CC(=NOC(=O)/C=C/c2ccccc2)C=C(C)C1=O	.	.	.	.	.	17	79
CCOC(=O)C1(Cc2ccc(OC)cc2)CCN(C(=O)c2cccc3nccnc23)CC1	.	.	.	.	.	16	.
O=C(OCC(=O)N1CCN(c2ccccc2)CC1)c1ccccc1[N+](=O)[O-]	/	.	/	.	/	/	/
O=c1ccc2[n+]([O-])c3ccc(O)cc3oc-2c1	/	/	/	/	.	+	.
CCc1cccc(C)c1NC(=O)Cn1nc(C)n2cccc2c1=O	/	.	/	.	/	/	/
COc1ccc(CC(=O)NNC2=Nc3cccc4cccc2c34)cc1OC	/	.	/	.	.	.	/
CC1CC(=O)N(CC(=O)NCc2ccc(F)cc2)c2ccccc2S1(=O)=O (stereo unspecified)	/	.	/	.	/	/	/
Cc1cc(C)nc(/N=C(\NC(=O)C(C)(C)C)Nc2ccc(F)cc2)n1	/	.	/	.	.	15	.
Cc1ccccc1-n1sc2cc(F)ccc2c1=O	.	.	.	.	.	62.8	72.2
O=C(Cn1ccc([N+](=O)[O-])n1)N1CCCCCC1	.	.	.	.	.	15.7	.
O=c1[nH]nc(CNc2ccc(O)cc2)c2ccccc12	.	.	.	.	.	17.0	.
O=C1C(C2=NC(c3ccccn3)C3C(=O)N(c4ccccc4)C(=O)C23)=C(O)c2ccccc21 (stereo unspecified)	/	.	/	.	.	59.5	.
COC/C=C/C1=CC2=CC(=O)C(C)(OC(=O)c3cnc4ccccc4n3)C(=O)C2=CN1CC1CC1 (stereo unspecified)	/	.	/	.	/	/	/
CC12CCC(C)(c3nc4ccccc4nc31)C2(C)C	.	.	.	.	.	.	/
CCOC(=O)C(NC(=O)NC1CCCCC1)(c1ccccc1)C(F)(F)F (stereo unspecified)	.	.	.	.	.	.	/
O=C(C[n+]1ccc(C(=O)NCCCO)cc1)c1cccc(Br)c1	/	.	/	.	.	62.6	.
CCC(CO)NCc1ccc(-c2ccccc2)cc1 (stereo unspecified)	.	.	.	.	.	.	/
O=C(Cn1ccc(C(F)(F)F)n1)N/N=C/c1ccc(N2CCOCC2)cc1	.	.	.	.	.	.	/
CCC(=O)N/C(=N/c1nc(C)cc(C)n1)Nc1ccc(OC)cc1	.	.	.	.	.	19	.
COc1ccc(NS(=O)(=O)c2cn(C)cn2)cc1OC	/	.	/	.	/	/	/
CCCCOP(=O)(OCCCC)C1(NS(=O)(=O)c2ccccc2)C=CC(=O)c2ccccc21 (stereo unspecified)	.	.	.	.	.	24	16
COC(=O)CC(=O)CSc1nc2c(cc1C#N)CCC2	.	.	.	.	.	23.9	.
O=C(COc1ccc2ccccc2c1)Nc1ccc(Cc2ccncc2)cc1	.	.	.	.	.	28.3	.
SMILES	Hsp70 activator	PP5 inh	PKD1 inh	PP1 counter	p97 ATPase inh	RBBP9 inhibitor	RBBP9 confirm
O=C(Cn1nnc2ccccc2c1=O)N1CCCc2ccccc21	.	.	.	.	.	16	.
O=c1c2ccccc2sn1-c1ccccc1	.	.	.	.	.	51	50
CC1(/[N+]([O-])=C\c2ccccc2F)CCCCC1=O (stereo unspecified)	/	.	/	.	.	.	/
Cn1nc(C(C)(C)C)c(NC(=O)c2ccc(F)cc2)c1C(C)(C)C	/	.	/	.	.	.	/
O=C(CNc1cc(S(=O)(=O)N2CCOCC2)ccc1NCC1CCCO1)Nc1ccc(F)c(F)c1 (stereo unspecified)	/	.	/	.	/	/	/
Cc1cccc(NS(=O)(=O)c2cc(NC(=O)CC(=O)c3ccc([N+](=O)[O-])cc3)ccc2C)c1	.	/	.	/	.	30.3	15.7
Cc1ccc(S(=O)(=O)N2CCN(C(=O)CSc3nccn3C)CC2)cc1	/	.	/	.	.	.	/
Cc1ccc(C(=O)Nc2cccc([N+](=O)[O-])c2)cc1S(=O)(=O)Nc1ccc(C(=O)O)cc1	.	.	.	.	.	.	/
COc1cc(NC(=O)C2CC(=O)N(Cc3ccco3)C2)cc(OC)c1 (stereo unspecified)	/	.	/	.	/	/	/
COc1ccccc1N(CC(=O)NC1CCCCC1)C(=O)CCC(=O)Nc1nccs1	/	.	/	.	/	/	/
CCCCC(CC)C(=O)Nc1cccc(SC)c1 (stereo unspecified)	.	.	.	.	.	.	/
CSc1ccccc1C(=O)C1CCCN(Cc2cnn(-c3ccccc3)c2)C1 (stereo unspecified)	.	.	.	.	.	18	.
O=C(Nc1ccccc1)c1cccc(=O)o1	/	.	/	.	.	17	.
Cc1ccc(NCC(=O)N/N=C/c2cccn2C)cc1	/	.	/	.	.	17	.
Cc1cccc(CNc2ccc(S(=O)(=O)N3CCCCC3)cc2)c1	/	.	/	.	/	/	/
CCOC(=O)C1=C(SCC(=O)Nc2ccccc2)NC(=O)C(C#N)C12CCCCC2 (stereo unspecified)	.	.	.	.	.	14.6	.
Nc1[nH]n(-c2ccccc2)c(=O)c1N=Nc1ccc2ncsc2c1	/	.	/	.	.	19	34
CCOC(=O)C(C)(C)Sc1ncnc2nc[nH]c12	.	.	.	.	.	16	.
S=c1[nH]nc(C2CCCCC2)n1Cc1ccccc1	.	.	.	.	.	.	/
COC(=O)/C(=C/Nc1ccc(O)cc1)[N+](=O)[O-]	.	.	.	.	.	38	.
CC1(C)CC(=O)C=C(c2ccc3ccccc3c2)C1	/	.	/	.	/	/	/
O=c1ccc(N=Nc2ccccc2)ccc1O	/	.	/	.	.	18.2	.
CCn1c(C(=O)NCc2cccnc2)cc2sc(Cl)cc21	.	.	.	.	.	14.5	.
O=C(c1ccccc1F)N1CCN(c2ccc([N+](=O)[O-])cc2-n2cccc2)CC1	/	.	/	.	.	16	.
c1ccc2c(c1)ncn2CCCOc1ccc2c(c1)CCC2	.	.	.	.	.	.	/
SMILES	Hsp70 activator	PP5 inh	PKD1 inh	PP1 counter	p97 ATPase inh	RBBP9 inhibitor	RBBP9 confirm
Cc1cc(-c2onc(C)c2C(N)=O)no1	/	.	/	.	.	14	.
CCOc1cc(C(=O)NC(C)C2CCCO2)cc(OCC)c1OCC (stereo unspecified)	.	.	.	.	.	16	.
O=C(CCC1CCCN(C(=O)CCN2CCCCC2=O)C1)NCc1ccccc1F (stereo unspecified)	.	.	.	.	.	.	/
O=[N+]([O-])c1ccc(C(=S)N2CCN(c3ccc(F)cc3)CC2)cc1	.	.	.	.	.	14.6	.
CCCCNC(=O)COC(=O)C1CCN(S(=O)(=O)c2ccc3c(c2)OCCO3)CC1	/	.	/	.	/	/	/
CCC(=O)N(CCc1ccccc1)Cc1cc2cccc(C)c2[nH]c1=O	/	.	/	.	/	/	/

Screening results from PubChem BioAssay.
